Calls of active or inactive are those of the source.
What was measured:
[1] = (§1) Inhibition of SOD1 G93A mutant protein aggregation-mediated cytotoxicity in rat PC12 cells expressing yellow fluorescent protein assessed as increase in cell viability; format: cell-based; details: PC-12
PC-12 [2] = assay: Inhibition of SOD1 G93A mutant protein aggregation-mediated cytotoxicity in rat PC12 cells expressing yellow fluorescent protein assessed as increase in cell viability relative to radicicol; format: cell-based; parameters: concentration or dose not given beside the values
Procedure, shortened: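 PC12 cells expressing G93A SOD1-YFP; MG132 proteasome inhibition induces cytotoxic mutant SOD1 aggregates. Cell survival measured as protection read-out; efficacy expressed relative to radicicol positive control.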

SH-SY5Y = assay: Cytoprotective activity against MG132-induced cytotoxicity in human SH-SY5Y cells assessed as cell viability at 100 uM pre-treated for 24 hrs before MG132-induction measured after 48 hrs by Calcein-AM-based fluorimetry; format: functional
PC-12 [3] = assay: Cytoprotective activity against MG132-induced cytotoxicity in rat PC12 cells assessed as cell viability at 100 uM pre-treated for 24 hrs before MG132-induction measured after 48 hrs by Calcein-AM-based fluorimetry; format: functional
HEK293 = assay: Cytoprotective activity against MG132-induced cytotoxicity in human HEK293 cells assessed as cell viability at 100 uM pre-treated for 24 hrs before MG132-induction measured after 48 hrs by Calcein-AM-based fluorimetry; format: functional
Cerebral cortex neuron = assay: Cytoprotective activity against MG132-induced cytotoxicity in rat primary cortical neurons cells assessed as cell viability at 100 uM pre-treated for 24 hrs before MG132-induction measured after 48 hrs by Calcein-AM-based fluorimetry; format: functional
Procedure, shortened: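 Neurons from E18 rat cortex (Sprague-Dawley or Fischer 344), papain-dissociated, plated at 20,000 cells/well on poly-D-lysine, cultured 5 days in Neurobasal/B27 (~90% neurons). Six-point series from 100 μM top in roughly one-third steps, 24 h pre-incubation, then MG132 100 nM final. Viability read 48 h later by Calcein-AM (1 μM, 20 min, RT) fluorescence. Active if ≥5 SD above MG132 controls.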

HeLa = assay: Cytoprotective activity against MG132-induced cytotoxicity in human HeLa cells assessed as cell viability at 100 uM pre-treated for 24 hrs before MG132-induction measured after 48 hrs by Calcein-AM-based fluorimetry; format: functional
PC-12 [4] = assay: as §1; format: cell-based

Row | Compound | EC50 [1] | Efficacy (PC-12 [2]) | further results
1 | O=C1CC(=O)CC(c2ccccc2C(F)(F)F)C1 | 3.2 µM | 100% | 
2 | O=C1CC(=O)CC([C@@H]2C[C@H]2c2ccccc2)C1 | 2.65 µM | 100% | 
3 | O=C1CC(=O)CC(c2cccc(Oc3cc(Cl)cc(Cl)c3)c2)C1 | 6.66 µM | 100% | 
4 | O=C1CC(=O)CC(c2cccc(Cl)c2)C1 | 6.52 µM | 100% | 
5 | CCCCCc1ccc(C2CC(=O)CC(=O)C2)cc1 | 2.01 µM | 100% | 
6 | CC1(COc2cc(C(F)(F)F)cc(C(F)(F)F)c2)CC(=O)CC(=O)C1 | 0.7 µM | 100% | 
7 | CCc1ccccc1C1CC(=O)CC(=O)C1 | 3.16 µM | 100% | 
8 | CCOc1ccc(C2CC(=O)CC(=O)C2)c(OCC)c1 | 1.49 µM | 100% | 
9 | O=C1CC(=O)CC(c2ccc(Oc3cccc(Cl)c3)cc2)C1 | 3.6 µM | 100% | 
10 | O=C1CC(=O)CC(c2cc(Cl)cc(Cl)c2)C1 | 2.35 µM | 100% | 
11 | COc1cc(OC)cc(C2CC(=O)CC(=O)C2)c1 | 5.2 µM | 100% | 
12 | O=C1CC(=O)CC(c2ccccc2Oc2ccc(F)cc2)C1 | 1.16 µM | 100% | 
13 | O=C1CC(=O)CC(c2ccc(Oc3ccc(Cl)cc3)cc2)C1 | 2.88 µM | 100% | 
14 | CCCc1ccc(C2CC(=O)CC(=O)C2)cc1 | 2.22 µM | 100% | 
15 | O=C1CC(=O)CC(COc2ccccc2)C1 | > 32 µM | 100% | 
16 | O=C1CC(=O)CC(c2cc(Cl)cc(-c3ccccc3)c2)C1 | 1.1 µM | 100% | 
17 | CCOc1cccc(C2CC(=O)CC(=O)C2)c1OCC | 3.99 µM | 100% | 
18 | O=C1CC(=O)CC(c2cc(-c3ccccc3)cc(C(F)(F)F)c2)C1 | 0.73 µM | 100% | 
19 | O=C1CC(=O)CC(COc2cc(C(F)(F)F)cc(C(F)(F)F)c2)C1 | 0.7 µM | 100% | 
20 | O=C1CC(=O)N(CCc2ccccc2)C(=O)N1CCc1ccccc1 |  | 100% | Activity (SH-SY5Y): Active; Activity (PC-12 [3]): Active; Activity (HEK293): Active; Activity (Cerebral cortex neuron): Active; Activity (HeLa): Active
21 | O=C1CC(=O)CC(c2cccc(OC(F)(F)F)c2)C1 | 2.04 µM | 100% | 
22 | O=C1CC(=O)CC(c2cc(F)cc(F)c2)C1 | 8.2 µM | 100% | 
23 | CCn1c2ccccc2c2cc(C3CC(=O)CC(=O)C3)ccc21 | 3.09 µM | 100% | 
24 | O=C1CC(=O)CC(c2cccc(Oc3ccc(Cl)cc3)c2)C1 | 2.18 µM | 100% | 

Row | Compound | EC50 [1] | Efficacy (PC-12 [2]) | further results
25 | CC1(COc2ccccc2)CC(=O)CC(=O)C1 | 6.28 µM | 100% | 
26 | Cc1cc(C)cc(CC2CC(=O)CC(=O)C2)c1 | 0.9 µM | 100% | 
27 | O=C1CC(=O)CC(c2ccccc2Cl)C1 | > 32 µM | 100% | 
28 | CSc1ccc(C2CC(=O)CC(=O)C2)cc1 | > 32 µM | 100% | 
29 | O=C1CC(=O)CC(c2c(F)cccc2F)C1 | > 32 µM | 100% | 
30 | O=C1CC(=O)CC(c2ccccc2Br)C1 | > 32 µM | 100% | 
31 | O=C1CC(=O)CC(c2ccoc2)C1 | > 32 µM | 100% | 
32 | O=C1CC(=O)CC(c2ccc3ccccc3c2)C1 | 6.21 µM | 100% | 
33 | O=C1CC(=O)CC(c2ccc(Cl)cc2Cl)C1 | 4.57 µM | 100% | 
34 | O=C1CC(=O)CC(CC(c2ccccc2)c2ccccc2)C1 | 3.43 µM | 100% | 
35 | O=C1CC(=O)CC(c2cccc(-c3cc(F)cc(F)c3)c2)C1 | 1.24 µM | 100% | 
36 | O=C1CC(=O)CC(c2ccc(OCc3ccccc3)cc2)C1 | > 32 µM | 100% | 
37 | CCCCc1ccc(C2CC(=O)CC(=O)C2)cc1 | 2.71 µM | 100% | 
38 | O=C1CC(=O)CC(c2cc(-c3ccccc3)cc(-c3ccccc3)c2)C1 | 2.53 µM | 100% | 
39 | O=C1CC(=O)CC(c2ccc(Oc3ccc(F)cc3)cc2)C1 | 2.37 µM | 100% | 
40 | Cc1ccccc1C1CC(=O)CC(=O)C1 | 3.39 µM | 100% | 
41 | O=C1CC(=O)CC(c2ccc(C(F)(F)F)cc2)C1 | 8.3 µM | 100% | 
42 | O=C1CC(=O)CC(c2ccc(OCCCc3ccccc3)cc2)C1 | 1.3 µM | 100% | 
43 | O=C1CC(=O)CC(c2cccc(-c3ccccc3)c2)C1 | 1.23 µM | 100% | 
44 | Cc1cc(C)c(C2CC(=O)CC(=O)C2)c(C)c1 | > 32 µM | 100% | 
45 | Cc1cccc(C)c1C1CC(=O)CC(=O)C1 | 2.7 µM | 100% | 
46 | O=C1CC(=O)CC(c2ccc(C(F)(F)F)cc2C(F)(F)F)C1 | 2.56 µM | 100% | 
47 | O=C1CC(=O)CC(c2cccc(Br)c2)C1 | 28.7 µM | 100% | 
48 | CC(C)c1cccc(C2CC(=O)CC(=O)C2)c1 | 1.58 µM | 100% | 

Row | Compound | EC50 [1] | Efficacy (PC-12 [2]) | further results
49 | Cc1cccc(C2CC(=O)CC(=O)C2)c1 | 4.81 µM | 100% | 
50 | CCc1ccc(C2CC(=O)CC(=O)C2)cc1 | 2.22 µM | 100% | 
51 | CC(Oc1cc(Cl)cc(Cl)c1)C1CC(=O)CC(=O)C1 (racemic) | 1.41 µM | 100% | 
52 | O=C1CC(=O)CC(c2cccc(C(F)(F)F)c2)C1 | 3.33 µM | 100% | 
53 | O=c1cc(COc2cc(Cl)cc(Cl)c2)[nH][nH]1 |  |  | Activity (SH-SY5Y): Active; Activity (PC-12 [3]): Active; Activity (HEK293): Active; Activity (Cerebral cortex neuron): Active; Activity (HeLa): Active
54 | CC(C)(C)c1ccc(C2CC(=O)CC(=O)C2)cc1 | 9.93 µM | 100% | 
55 | Cc1cc(C)cc(C2CC(=O)CC(=O)C2)c1 | 2.4 µM | 100% | 
56 | O=C1CC(=O)CC(c2ccc(-c3cccc(Cl)c3)o2)C1 | 2.71 µM | 100% | 
57 | Cc1cccc(C2CC(=O)CC(=O)C2)c1C | 2.39 µM | 100% | 
58 | O=C1CC(=O)CC(c2ccc(OCCOc3ccccc3)cc2)C1 | 1.56 µM | 100% | 
59 | O=C1CC(=O)CC(c2cc(-c3cccc(Cl)c3)cc(C(F)(F)F)c2)C1 | 1.56 µM | 100% | 
60 | O=C1CC(=O)CC(c2ccc(F)cc2F)C1 | > 32 µM | 100% | 
61 | O=C1CC(=O)CC(c2ccccc2F)C1 | > 32 µM | 100% | 
62 | O=C1CC(=O)CC(c2cc(-c3ccc(F)cc3)cc(-c3ccc(F)cc3)c2)C1 | 3.07 µM | 100% | 
63 | CC(c1ccccc1)C1CC(=O)CC(=O)C1 (racemic) | 5.85 µM | 100% | 
64 | O=C1CC(=O)CC([C@@H]2C[C@H]2c2cc(C(F)(F)F)cc(C(F)(F)F)c2)C1 (racemic) | 0.7 µM | 100% | 
65 | O=C1CC(=O)CC(Cc2ccccc2)C1 | 1.82 µM | 100% | 
66 | O=C1CC(=O)CC(c2c(Cl)cc(Cl)cc2Cl)C1 | 7.01 µM | 100% | 
67 | CC(C)(C)OC(=O)N1CCN(c2ccc(C3CC(=O)CC(=O)C3)cc2)CC1 | 8.29 µM | 100% | 
68 | O=C1CC(=O)CC(c2cccc(-c3ccc(Cl)cc3)c2)C1 | 3.51 µM | 100% | 
69 | O=C1CC(=O)CC(c2c(Cl)cccc2Cl)C1 | 24.3 µM | 100% | 
70 | C[C@@H]1C[C@H]2O[C@@H]2/C=C\C=C\C(=O)Cc2c(Cl)c(O)cc(O)c2C(=O)O1 |  |  | Efficacy (PC-12 [4]): 85%
71 | O=C1CC(=O)CC(c2cccc(-c3cc(C(F)(F)F)cc(C(F)(F)F)c3)c2)C1 | 2.15 µM | 100% | 
72 | CC(C)c1ccc(C2CC(=O)CC(=O)C2)cc1 | 4.09 µM | 100% | 

Reference: ChEMBL document CHEMBL1938301, “Cyclohexane 1,3-diones and their inhibition of mutant SOD1-dependent protein aggregation and toxicity in PC12 cells” (Bioorg Med Chem, 2012)
